Positions count from the first letter of the chain named.
Legend:
human TG2 [1] = target: T1, human TG2 (Homo sapiens, UniProt P21980); test: TG2 deamidation activity assay; type: biochemical; conditions: for kinh/Ki (bimolecular rate constant for TG2 oxidation): deamidation activity assay, 50 mM Tris, 1 mM EDTA, TG2 10 μM
T1 sequence (P21980 1-687): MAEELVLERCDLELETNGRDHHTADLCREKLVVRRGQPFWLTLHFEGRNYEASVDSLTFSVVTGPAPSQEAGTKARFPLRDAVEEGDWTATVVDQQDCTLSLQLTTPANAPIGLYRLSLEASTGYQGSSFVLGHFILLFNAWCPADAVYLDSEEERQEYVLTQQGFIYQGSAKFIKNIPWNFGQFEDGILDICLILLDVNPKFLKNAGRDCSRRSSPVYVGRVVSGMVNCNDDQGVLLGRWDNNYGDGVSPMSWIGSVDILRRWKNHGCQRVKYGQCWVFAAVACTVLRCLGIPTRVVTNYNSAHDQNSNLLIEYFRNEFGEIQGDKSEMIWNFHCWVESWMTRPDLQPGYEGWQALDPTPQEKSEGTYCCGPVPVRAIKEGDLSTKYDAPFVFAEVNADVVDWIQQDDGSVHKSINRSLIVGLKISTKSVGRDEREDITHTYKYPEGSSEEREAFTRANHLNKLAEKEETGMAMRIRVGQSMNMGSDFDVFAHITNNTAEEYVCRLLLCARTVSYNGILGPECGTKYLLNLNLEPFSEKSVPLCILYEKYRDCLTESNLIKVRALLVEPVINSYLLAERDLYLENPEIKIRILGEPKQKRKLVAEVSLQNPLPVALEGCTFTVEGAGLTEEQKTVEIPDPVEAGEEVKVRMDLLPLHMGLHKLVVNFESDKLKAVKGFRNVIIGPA
Summary of the method: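 Human TG2 was expressed in and purified from E. coli and held at 10 μM in 50 mM Tris, 1 mM EDTA, pH 7.6, 22 °C, with disulfide oxidant. Aliquots taken at 2.5–120 min were diluted 10-fold into assay buffer. Deamidation activity was read relative to oxidant-free enzyme, in three technical replicates. Single-exponential fits gave k′. kinh/Ki came from the slope of k′ versus [I0], and Ki from fitting k′ versus [I0].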

TG2 = conditions: reported value; cited from earlier work
human TG2 [2] = target: T1, human TG2; test: TG2 transamidation activity assay; type: biochemical
Summary of the method: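 Transamidation was measured with TG2 immobilized on fibronectin, in 50 mM Tris, 1 mM EDTA, pH 7.6, 22 °C. After timed exposure to oxidant, activity was read relative to untreated enzyme. Single-exponential fits gave k′. Ki and kinh/Ki came from the dependence of k′ on inhibitor concentration.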

[3] = target: T2, C230S mutant of human TG2 (Homo sapiens, UniProt P21980, C230S); test: Deamidation activity of the C230S mutant of TG2 after cystamine treatment; type: biochemical; conditions: 10-fold molar excess of cystamine, 30 min; pH 7.6, 22 °C
T2 sequence (P21980 1-687 C230S): T1 sequence (P21980 1-687) with C230S

kinh/Ki (bimolecular rate constant for TG2 oxidation) (human TG2 [1]; pH 7.6, 22 °C) [M⁻¹ s⁻¹]	Ki (human TG2 [1]) [µM]	inactivation of WT TG2 (deamidation activity) (human TG2 [1]; 10-fold molar excess of cystamine, 30 min, pH 7.6, 22 °C)	Ki (human TG2 [2]) [µM]	kinh/Ki (bimolecular rate constant for TG2 oxidation) (human TG2 [2]; transamidation activity assay, 50 mM Tris, 1 mM EDTA, pH 7.6, 22 °C (disulfiram: TG2 50 nM, disulfiram 10 μM, 2.5% DMSO)) [M⁻¹ s⁻¹]	retained deamidation activity of C230S mutant [3] [%]	SMILES	kinh/Ki (TG2) [M⁻¹ s⁻¹]
4.83	–	–	–	–	–	N[C@@H](CSSC[C@H](N)C(=O)O)C(=O)O [cystine]	–
–	–	–	–	–	–	O=C(NC[C@@H]1CC(Br)=NO1)[C@@H]1CCCN1C(=O)OCc1cnc2ccccc2c1 [ERW1041E]	267
20	> 600	completely inactivated	> 100	28.3	> 85	NCCSSCCN [cystamine]	–

— article PMC6008213 (Biochemistry, 2018)
